Among the data in ChEMBL document CHEMBL1154269, “Isolation and structural elucidation of euryjanicins B-D, proline-containing cycloheptapeptides from the Caribbean marine sponge Prosuberites laughlini” (2009) are Activity and viability values, retold here.

The subject of assay [1] is Hepatitis B virus. Nature of the assay: Antiviral activity against HBV. Type of assay: functional, organism-based.
Assay [2] relates to Influenza A virus. Nature of the assay: Antiviral activity against Influenza A H5N1. It is filed as functional, organism-based.
Assay [3] deals with Mycobacterium tuberculosis. Nature of the assay: Antituberculosis activity against Mycobacterium tuberculosis […] by alamar blue assay. Type of assay: functional, organism-based. Background: The colour change of resazurin is a common sign of viable cells or microbes.
Assay [4] deals with Plasmodium falciparum. Nature of the assay: Antimalarial activity against Plasmodium falciparum W2 clone after 48 hrs by fluorescence microplate reader assay. It is filed as functional, organism-based.
The test system of assay [5] is UO-31. Nature of the assay: Cytotoxicity against human UO31 cells assessed as viable cells at 10 uM after 48 hrs by sulforhodamine B assay. It is filed as functional. The conditions noted are these: UO-31, 48 h, read-out: Activity. The procedure, abridged: (§1)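 Tested at a single high dose of 10−5 M across the full NCI 60 human cancer cell line panel. Read-out is percent growth of treated cells.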

Assay [6] deals with Microglia. Nature of the assay: Antiinflammatory activity in LPS-stimulated rat neonatal microglia assessed as inhibition of PMA-stimulated superoxide anion production. Type of assay: functional.
In assay [7] the test system is Human alphaherpesvirus 2. Nature of the assay: Antiviral activity against HSV2. Type of assay: functional, organism-based.
Assay [8] relates to Respiratory syncytial virus. The assay can be described thus: Antiviral activity against RSV A. Type of assay: functional, organism-based.
Assay [9] concerns West Nile virus. Nature of the assay: Antiviral activity against WNV. Type of assay: functional, organism-based.
Assay [10] concerns Human alphaherpesvirus 1. The assay can be described thus: Antiviral activity against HSV1. It is filed as functional, organism-based.
Assay [11] relates to LOX IMVI. Nature of the assay: Cytotoxicity against human LOXIMVI cells assessed as viable cells at 10 uM after 48 hrs by sulforhodamine B assay. Type of assay: functional. The following applies: read-out: Activity. The essentials:
as §1
(In SRB staining, fixed cells bind dye roughly in proportion to their protein.)

The test system of assay [12] is IGROV-1. Nature of the assay: Cytotoxicity against human IGROV1 cells assessed as viable cells at 10 uM after 48 hrs by sulforhodamine B assay. It is filed as functional. The conditions noted are these: IGROV-1, 48 h, read-out: Activity. The essentials:
as §1

Assay [13] has as its system Rift Valley fever virus. Nature of the assay: Antiviral activity against Rift Valley fever virus. Type of assay: functional, organism-based.
The test system of assay [14] is NCI-H522. The assay can be described thus: Cytotoxicity against human NCI-H522 cells assessed as cell viability at 10 uM after 48 hrs by sulforhodamine B assay. Type of assay: functional. The conditions noted are these: NCI-H522, 48 h, read-out: Activity. The procedure, abridged:
as §1

In assay [15] the test system is Influenza B virus. The assay can be described thus: Antiviral activity against Influenza B. It is filed as functional, organism-based.

Activity calls are given as the source filed them. The rule behind the calls is not given here. Where a SMILES comes first, the peptide text is derived from it.

In the case of `CC[C@H](C)[C@@H]1NC(=O)[C@H]([C@@H](C)CC)NC(=O)[C@H]([C@@H](C)CC)NC(=O)[C@@H]2CCCN2C(=O)[C@H]([C@H](C)O)NC(=O)[C@@H]2CCCN2C(=O)[C@@H]2CCCN2C(=O)[C@H](CC(C)C)NC1=O` [DOMINICIN], the outcome in assay [1], in assay [2], in assay [3], in assay [4], in assay [6] and in assay [7] was inactive. Moreover, the outcome in assay [8], in assay [9], in assay [10], in assay [13] and in assay [15] was inactive. Besides, the viability at 10 µM in assay [5] was found to be 32.8%; in [11], 100%; in assay [12], 100%; in [14], 100%.

For the compound `CC(C)[C@@H]1NC(=O)[C@H](Cc2ccccc2)NC(=O)[C@@H]2CCCN2C(=O)[C@H]([C@@H](C)O)NC(=O)[C@H](C)NC(=O)[C@@H]2CCCN2C(=O)[C@@H]2CCCN2C1=O` [EURYJANICIN B] (cyclo(ATPFVPP)), the outcome in [1], in [2], in assay [3], in assay [4], in assay [6] and in [7] was inactive. Further, the outcome in assay [8], in assay [9], in [10], in [13] and in assay [15] was inactive. Further, the viability at 10 µM was found to be 76.3% in assay [5], 88.6% in [11], 91.3% in [12] and 83.9% in assay [14].

`CC[C@@H](C)[C@@H]1NC(=O)[C@@H]2CCCN2C(=O)[C@H](Cc2ccccc2)NC(=O)[C@H](CC(C)C)NC(=O)[C@@H]2CCCN2C(=O)[C@H]([C@H](C)CC)NC(=O)[C@H](CO)NC1=O` [EURYJANICIN C]: the result in [1], in [2], in assay [3], in assay [4], in [6] and in assay [7] was inactive. In addition, the outcome in assay [8], in assay [9], in assay [10], in assay [13] and in [15] was inactive. Further, the viability at 10 µM in assay [5] turned out to be 83.4%; in assay [11] it was 88%; in assay [12], 100%; in assay [14], 95.1%.

With `CC[C@@H](C)[C@@H]1NC(=O)[C@@H]2CCCN2C(=O)[C@H](CO)NC(=O)[C@H](Cc2ccccc2)NC(=O)[C@H]([C@H](C)CC)NC(=O)[C@@H]2CCCN2C(=O)[C@H](Cc2ccccc2)NC1=O` [EURYJANICIN D], the result in assay [1], in [2], in assay [3], in assay [4], in assay [6] and in [7] was inactive. Besides, the outcome in assay [8], in [9], in [10], in assay [13] and in assay [15] was inactive. Moreover, the viability at 10 µM in assay [5] is 82.7%; in [11] it was 87.6%; in [12], 100%; in assay [14] it was 94.6%.
